# This is a sample that favours compounds with a hit; in the whole collection about 2.6% have one here.
# SENP7 inh – inhibitors of human SENP7 protease | hit rate 1.5% among 330,000 | Q9BQF6 | recombinant SENP7, Z-RLRGG-aminoluciferin luminescence, 40 min | inhibition, % at 5 µM | AID 434973;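 active = inhibition above about 50% at the single test dose, limit read from the data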;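 note: plate controls were DMSO with enzyme for no effect and no enzyme buffer wells for full effect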
# SENP1 FRET inh – inhibitors of human SENP1 SUMO protease catalytic domain; Q9P0U3; recombinant SENP1 catalytic domain, CyPet-SUMO1-YPet FRET cleavage; inhibition, % at 10 µM; hit rate 0.21% among 360,000;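 active = inhibition at least 30% at 10 µM, raw YFP signal under a set limit, fluorescence ratio 0.5 to 1.5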;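 note: 0% = enzyme with DMSO and 100% = no enzyme wells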
#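 Material – human SENP1 catalytic domain · Input – SENP1 enzyme, 20 pM final · Compound dosing – single concentration of 10 µM compound, 0.5% DMSO final · Timing – enzyme reaction for 50 min at room temperature, dark · Measured by – FRET fluorescence in CFP and YFP emission channels · Control set – no-enzyme wells low, DMSO-plus-enzyme wells high control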
# SENP6 block – SENP6 protease inhibition. Q9GZR1. Recombinant SENP6 catalytic domain, aminoluciferin luminescence. inhibition, % at 10 µM. hit rate 1.8% among 330,000. AID 2599;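 active = inhibition above about 50% at the single tested dose, limit read from the data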;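 note: plate controls were DMSO wells with enzyme for no effect and DMSO wells lacking enzyme for full effect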
# Target sequence (Q9GZR1 628-1112 limits assumed): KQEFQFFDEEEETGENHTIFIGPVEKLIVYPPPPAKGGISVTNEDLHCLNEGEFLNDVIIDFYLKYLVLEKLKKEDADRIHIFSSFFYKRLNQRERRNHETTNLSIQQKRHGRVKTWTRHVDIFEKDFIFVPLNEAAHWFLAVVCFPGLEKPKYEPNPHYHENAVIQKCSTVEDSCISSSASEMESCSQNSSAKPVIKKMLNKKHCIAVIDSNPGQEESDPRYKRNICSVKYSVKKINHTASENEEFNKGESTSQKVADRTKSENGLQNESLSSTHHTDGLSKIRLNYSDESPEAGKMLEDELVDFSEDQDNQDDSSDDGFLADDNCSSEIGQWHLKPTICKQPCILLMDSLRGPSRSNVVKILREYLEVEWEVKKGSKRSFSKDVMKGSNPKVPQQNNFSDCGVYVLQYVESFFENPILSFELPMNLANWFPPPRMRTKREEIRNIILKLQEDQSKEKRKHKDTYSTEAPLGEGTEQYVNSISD
# SENP8 block-1 – inhibitors of human SENP8 protease. inhibition, % at 20 µM. AID 602440. hit rate 0.64% among 360,000. Q96LD8. recombinant SENP8, Nedd8 substrate fluorescence; in the data active = inhibition mostly above about 40%, no sharp cut-off; inactive = mostly below about 27%
# Platelet DG rel – platelet dense granule release activity; human platelet-rich plasma, SFLLRN dense granule ATP release, luminescence; inhibition, %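 (compounds screened at 7.5 µM in platelet-rich plasma)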; hit rate 0.22% among 300,000;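 active = mean replicate score, as percent of positive control, at or above 50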
# SENP8 block-2 – SENP8 protease inhibition; purified SENP8, Z-RLRGG-aminoluciferin cleavage, luminescence; Q96LD8; inhibition, % at 10 µM; AID 2540; hit rate 1.2% among 330,000; in the data active = inhibition above about 50%
# SENP8 confirm – human SENP8 inhibition, confirmed | shares compounds with SENP7 inh | Recombinant SENP8, Z-RLRGG-aminoluciferin luminescence, 60 min | inhibition, % at 12.5 µM | hit rate 40% among 6,200 | AID 488912;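 active = mean inhibition across replicates above about 50%, limit read from the data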
# SENP6 conf – confirmation of human SENP6 protease inhibitors; inhibition, % at 12.5 µM; recombinant SENP6, Z-RLRGG-aminoluciferin luminescence; shares compounds with SENP7 inh; hit rate 58% among 6,200
# SENP7 conf – human SENP7 inhibition, confirmed; AID 488917; recombinant SENP7, Z-RLRGG-aminoluciferin luminescence, 40 min; hit rate 69% among 6,200; shares compounds with SENP7 inh; inhibition, % at 12.5 µM
# Casp3 select – inhibits human caspase-3 in SENP selectivity test. shares compounds with SENP7 inh. inhibition, % at 12.5 µM. hit rate 60% among 6,200. purified caspase-3, Z-DEVD-aminoluciferin luminescence, 60 min. AID 488918;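 active = mean inhibition above about 50%, limit read from the data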;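 note: plate controls were enzyme with DMSO for no effect and wells without caspase-3 for full effect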
# SENP luc ctr – interferes with luciferase luminescence in SENP counter-screen; Pre-incubated SENP8/Z-RLRGG-aminoluciferin, luciferase luminescence interference; inhibition, % at 12.5 µM; AID 488919; hit rate 39% among 6,200; shares compounds with SENP7 inh;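 active = mean inhibition above about 50% when retested at one dose, limit read from the data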;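 note: plate controls were DMSO wells with completed reaction for no effect and substrate without enzyme for full effect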
# Numbers without * were called inactive; · = no result given.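 Rule for the calls, unless noted: active = mean inhibition above about 50% in the one-dose retest (limit read from the data); inactive = the rest.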
SMILES,SENP7 inh,SENP1 FRET inh,SENP6 block,SENP8 block-1,Platelet DG rel,SENP8 block-2,SENP8 confirm,SENP6 conf,SENP7 conf,Casp3 select,SENP luc ctr
O=C(NC(=O)c1ccccc1)Nc1ccccc1,93.3*,2.0,83.4*,5.8,3.1,76.6*,5.1,26.8,50.5*,45.5,19.3
COc1cccc(NC(=O)CN2C(=O)NC3(CCCc4ccccc43)C2=O)c1 (centres undefined),-4.6,0.3,-17.8,10.7,·,-9.5,·,·,·,·,·
COc1ccc(OCCN2CCC(C(=O)NC(c3ccc(Cl)cc3)c3cnccn3)CC2)cc1 (centres undefined),·,1.4,·,6.5,·,·,·,·,·,·,·
O=C(NCC(O)c1nc2ccccc2[nH]1)c1cc([N+](=O)[O-])ccc1F (centres undefined),·,1.3,·,26.3,·,·,·,·,·,·,·
O=C(O)C1CC(c2ccccc2)=NO1 (centres undefined),95.3*,3.0,-0.5,5.0,-4.9,0.6,6.4,7.2,7.9,2.4,2.3
O=C(NC1=NCCS1)c1ccc(Cl)c(Cl)c1,59.9*,0.2,69.5*,27.4,-5.8,43.2,10.9,63.0*,49.2,64.6*,8.8
O=C(O)c1cccc(-c2nnn(Cc3ccccc3Cl)n2)c1,43.0,0.5,82.4*,18.0,-3.7,55.8*,12.1,82.8*,93.5*,44.2,44.4
CCOc1ccc(N=Cc2c(C)[nH]n(-c3nc4ccccc4[nH]3)c2=O)cc1,85.1*,-1.5,93.7*,15.7,-0.9,79.5*,49.0,35.0,50.1*,74.7*,69.3*
FC(F)(F)c1ccc(Cl)c(Nc2nnc(-c3ccncc3)s2)c1,·,1.8,·,-338.4,·,·,·,·,·,·,·
O=C(NC1CCCC1)C(c1ccco1)N1CCN(c2c(Cl)cncc2Cl)CC1 (centres undefined),·,0.8,·,13.0,·,·,·,·,·,·,·
CCC(C)c1ccc(NC(=O)c2cccs2)cc1 (centres undefined),84.4*,3.9,90.1*,12.9,5.9,86.5*,92.4*,92.6*,99.1*,76.1*,82.2*
Oc1ccc(C=Nc2cccc3ncccc23)c(O)c1,46.1,-35.3,91.2*,22.9,5.7,44.1,11.7,17.3,0.8,3.9,2.0
CCN(CC)C(=O)C1=C(C)N(CCCOC)C(=O)C(CC(=O)NC2CC2)C1 (centres undefined),·,-3.0,·,-5.5,·,·,·,·,·,·,·
Cc1ccc(C(=O)OCC(=O)N2CCc3ccccc32)cc1,30.6,0.3,5.4,31.6,-6.6,-23.5,·,·,·,·,·
Cc1c(NC(=O)c2ccccc2N)cccc1C(=O)O,70.7*,2.6,56.0*,-99.8,-1.9,46.4,73.6*,67.5*,89.0*,24.6,38.8
Cc1nn(Cc2ccccc2)c(C)c1C(=O)N1CCN(CC(=O)Nc2ccc(F)cc2)CC1,53.2*,1.0,-3.0,13.2,·,-0.2,-12.1,-6.2,-5.8,-1.8,-7.4
Cc1nn(C)cc1/C=C/C(=O)c1ccc(O)cc1,-3.7,4.3,53.0*,-3.8,9.0,30.6,-9.5,-16.2,-13.4,3.6,38.1
Cn1ncc2c(NNC(=O)C3CCCCC3)ncnc21,-9.0,3.2,-17.4,12.9,-0.5,-6.0,·,·,·,·,·
c1cc2c3c(cccc3c1)C(N1CCCCC1)=N2,13.3,-16.0,68.8*,-239.8,-5.9,35.6,-8.6,-5.1,-8.7,3.1,2.7
COc1ccc(OC)c(-c2csc(N(CC3CCCO3)C(=O)Cc3ccccc3)n2)c1 (centres undefined),7.3,2.2,-11.1,9.4,4.0,7.7,·,·,·,·,·
